MEKK2mut PB1 HTS: signal of MEK5 binding to mutant human MEKK2 PB1 domain; bead flow cytometry, Alexa488-MEK5 binding to MEKK2 mutant; actives 0.35% (n = 290,000); AID 1530; percent response, % at 10 µM; in the data active = percent response above about 24%, passing the limit was not always enough
T cruzi repl: blocks replication of Trypanosoma cruzi | actives 1.4% (n = 300,000) | T. cruzi beta-gal in NIH3T3, luminescence, 90 h | AID 1885 | inhibition, % (no concentration beside the values);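 active = mean inhibition across valid replicates above about 55%, limit read from the data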;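 also: signal also drops with host cell toxicity which is not excluded here; 0% = plate median of DMSO wells and 100% = zero luminescence signal; higher percent means less beta-gal luminescence so fewer parasites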
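Assay system: NIH/3T3 host cells with β-galactosidase reporter T. cruzi; input: 5,000 host fibroblasts per well; compound: single 50 nL compound addition per well in DMSO; timing: ≥90 h infection period, 3 h prior cell attachment; measured by: GalScreen β-gal luminescence, detergent lysis, 60 min; evaluation: percent inhibition of parasite-derived β-gal signal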
MEKK3 PB1 HTS: MEKK3-MEK5 PB1 interaction, increase or decrease; bead-based flow cytometry, Alexa488-MEK5 binding to MEKK3; actives lie on both sides; 0 = blocked by unlabeled MEK5, 100 = vehicle; binding response (% of control), % at 10 µM; Q99759; actives 1.4% (n = 290,000);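 active = binding response more than 3 SD above or below the average of its plate-row segment, actives on both sides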;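 also: Alexa488 bead fluorescence after subtracting the streptavidin-only scavenger bead signal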
Target sequence (Q99759 whole entry, looked up): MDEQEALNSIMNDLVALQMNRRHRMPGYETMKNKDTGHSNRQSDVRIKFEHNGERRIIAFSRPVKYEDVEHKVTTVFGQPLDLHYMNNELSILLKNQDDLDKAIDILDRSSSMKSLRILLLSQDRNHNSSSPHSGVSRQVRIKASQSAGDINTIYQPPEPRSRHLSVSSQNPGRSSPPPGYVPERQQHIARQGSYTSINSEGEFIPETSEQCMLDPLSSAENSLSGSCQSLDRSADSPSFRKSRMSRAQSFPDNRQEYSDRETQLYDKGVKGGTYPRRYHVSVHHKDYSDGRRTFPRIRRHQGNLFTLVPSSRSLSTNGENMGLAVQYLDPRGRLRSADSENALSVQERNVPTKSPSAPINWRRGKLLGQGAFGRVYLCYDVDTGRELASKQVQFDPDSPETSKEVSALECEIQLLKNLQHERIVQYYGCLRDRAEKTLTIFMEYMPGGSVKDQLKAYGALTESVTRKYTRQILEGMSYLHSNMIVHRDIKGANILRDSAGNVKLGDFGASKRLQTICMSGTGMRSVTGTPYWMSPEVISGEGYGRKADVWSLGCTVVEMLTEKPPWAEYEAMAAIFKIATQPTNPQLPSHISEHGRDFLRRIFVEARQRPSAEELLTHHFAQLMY
MEKK2 WT-MEK5: raises or lowers MEK5 binding to wildtype human MEKK2 PB1 domain | actives 1.1% (n = 290,000) | binding response (% of control), % at 10 µM | bead flow cytometry, Alexa488-MEK5 binding to MEKK2 WT; actives lie on both sides | Q9Y2U5; in the data active = binding response below about 67% or above about 130%
NS3 helicase inh: inhibitors of Hepatitis C virus NS3 helicase. AID 1800. inhibition, % at 10.9 µM. NS3 helicase DNA unwinding, Cy5 molecular beacon fluorescence. actives 0.56% (n = 290,000);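 active = inhibition above the mean of all tested compounds plus 3 SD, set per campaign, cut at about 35% in these data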;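 also: 0% = DMSO wells and 100% = thioflavine S control wells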
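test system = hepatitis C virus NS3 helicase domain fragment enzyme | reagent = annealed dual-labelled DNA beacon duplex, ATP-started | times = 1 h at 25 °C | detection = Cy5 fluorescence, 0 and 60 min reads | read-out basis = percent inhibition from t60/t0 fluorescence ratio | control set = DMSO and thioflavine S | replication = one well per compound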
FID counter: fluorescent intercalator displacement, NS3 helicase counter-screen; DNA fluorescent intercalator displacement, fluorescence; inhibition, % at 7.9 µM; actives 0.17% (n = 290,000); in the data active = inhibition above about 37%;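 also: 0% = vehicle and 100% = reference compound; higher means more ethidium bromide displaced from hairpin DNA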
Starred values were filed as active, the others as inactive; nt = no result given; [ ] = remark or other dose. Most compounds without a hit are left out; they make up all but 4.1% or so of the library.

SMILES	MEKK2mut PB1 HTS	T cruzi repl	MEKK3 PB1 HTS	MEKK2 WT-MEK5	NS3 helicase inh	FID counter
CC(C)C1C(c2ccccc2)N(C)C(c2ccccc2)CC1(O)c1ccccc1 (configuration not stated)	9	58*	99	129	-7	0
COc1cc(/C=N/NC(N)=O)ccc1OCC(=O)N1C(C)CCCC1C (configuration not stated)	-12	2	93	88	2	-11
CCOC(=O)c1cccc(OS(=O)(=O)Cc2ccccc2)c1	nt	-7	nt	nt	nt	nt
CCc1ccc(C2=NN(CCC(=O)NCc3cccs3)C(=O)CC2)cc1	-2	-6	103	100	-5	-27
C=CCNC(=O)c1ccc(-c2cccc([N+](=O)[O-])c2)o1	-3	-10	96	103	-12	2
CCCN1CCc2c(sc(NC(=O)c3ccc(S(=O)(=O)N4CCN(C(=O)OCC)CC4)cc3)c2C(N)=O)C1	4	14	102	4.0*	-59	0
COc1cc(/C=C2\SC(=S)N(CC(=O)Nc3ccccn3)C2=O)cc(OC)c1OC	2	-8	99	85	3	-5
CC1C(=O)N2CCCc3cc(S(=O)(=O)NCc4ccccc4Cl)cc1c32 (configuration not stated)	-3	24	94	92	9	-30
CN1CCN(c2ccc(S(=O)(=O)N3CCCCC3)cc2NC(=O)COc2ccc(F)cc2)CC1	nt	64*	nt	nt	nt	nt
O=C(CSc1ncnc2c1nnn2Cc1ccccc1F)NCC1CCCO1 (configuration not stated)	8	-17	104	108	3	-28
Cc1ccc(CNC(=O)COC(=O)c2ccc(S(=O)(=O)N(C)C)cc2)cc1	-3	4	105	100	-3	-4
COc1ccc(S(=O)(=O)N2CCCCC2)cc1C(=O)N1CCCCCC1	1	4	101	102	-3	-28
CCCCOC(=O)Nc1nnc(C(C)C)s1	-10	64*	94	92	3	-5
O=C(COC(=O)/C=C/c1ccccc1Cl)NC1CCCCCC1	-2	-18	92	97	5	-2
Cc1[nH]c2ccccc2c1C(=O)COC(=O)c1ccc([N+](=O)[O-])s1	0	74*	119	113	15	-13
CC(C)CNC(=O)NC(=O)COC(=O)Cn1cnc2ccccc2c1=O	1	-36	102	99	5	-6
C=CCSc1nc(C)cc(/C=C\c2ccccc2)c1C#N	0	25	102	103	-2	0
Cc1[nH]c2ccc(F)cc2c1CCN(Cc1cccnc1)C(=S)Nc1ccccc1	-1	60*	123	104	-5	-2
CCCN1CCC(=O)N([C@H](CN=[N+]=[N-])CC(C)C)CC1	0	21	101	122	-37	-15
O=S(=O)(c1ccccc1)N(CC1CO1)c1cccc2ccccc12 (configuration not stated)	-8	16	102	92	-8	-12
Cc1ccc(-c2cc3cccc[n+]3cc2-c2ccc(C)cc2)cc1	-1	60*	99	101	-52	9
Cc1nn(C(C)C(=O)NCCCN2CCCCCC2)c(=O)c2c1sc1ccccc12 (configuration not stated)	27*	29	107	162*	-24	2
CN(C)CCCNc1oc(-c2ccccc2Cl)nc1S(=O)(=O)c1ccc(F)cc1	23	62*	105	127	-66	26
Cc1[nH]c2ccc(C(=O)NCCN3CCCCCC3)cc2c1C	20	-1	102	135*	-63	-1
O=C(c1ccc(Cl)cc1)N1CCN(c2ccnc3cc(Cl)ccc23)CC1	-2	69*	95	97	-26	-15
SMILES	MEKK2mut PB1 HTS	T cruzi repl	MEKK3 PB1 HTS	MEKK2 WT-MEK5	NS3 helicase inh	FID counter
Cc1cc(C(F)(F)F)c(C#N)c(SCC(=O)Nc2nc3ccccc3s2)n1	45	-2	117	57*	-1	-4
CCOc1ccc(C(=O)Nc2ccc(Cc3ccncc3)cc2)cc1Br	0	74*	103	96	-17	-15
CCN(CC)c1ccc(/C=N/NC(=O)CNC(=O)C2COc3ccccc3O2)c(O)c1 (configuration not stated)	6	63*	103	104	13	-13
COc1ccc(Nc2nc(N3CCN(S(=O)(=O)N(C)C)CC3)nc3ccccc23)cc1	6	30	103	110	-43	13
N#Cc1c(NC(=S)NC(=O)c2ccccc2)sc2c1CCN(CCc1ccccc1)C2	-3	71*	98	91	-39	3
Cc1cccc(C)c1NC(=O)CSc1cc(C(=O)c2nccn2C)c2ccccc2n1	-3	8	94	95	7	-3
Cc1ccc(OCCCCNC2CCCC(C)C2C)c(C)c1 (configuration not stated)	9	57*	100	129	-49	32
CCCCNC(=O)c1cc2cc(CC)ccc2[nH]1	-5	-1	94	94	10	-12
O=C1CCCN1CCCN=c1c([N+](=O)[O-])nn(-c2ccc(Cl)cc2)n1O	4	68*	109	111	13	-10
COc1ccccc1-c1ocnc1C(=O)N1CCN(S(=O)(=O)c2ccc(NC(C)=O)cc2)CC1	1	7	100	105	-5	-21
S=C(Nc1ccc(Br)cc1)N1CCn2cccc2C1c1cccnc1 (configuration not stated)	-1	79*	105	99	-7	-12
CC1CCCN(CC(=O)Nc2ccc(S(=O)(=O)N3CCCC3)cc2)C1 (configuration not stated)	-1	-6	102	103	-4	6
CC(C)Cc1ccc(C(C)C(N)=NCCc2ccccc2)cc1 (configuration not stated)	5	47	104	119	-58	39*
O=C1c2cc(O)c(O)cc2S(=O)(=O)C1c1ccccc1 (configuration not stated)	nt	-10	nt	nt	nt	nt
Cc1ccc(C(=O)Nc2cccc(-c3nc4ncccc4o3)c2)cc1	-1	-4	102	101	0	-22
Cc1nc(-c2cccnc2)sc1C(=O)N/N=C/c1ccccc1Cl	-13	0	73	70	0	3

Compound activity: PubChem BioAssay, several laboratories
